The subject of one assay is PANC-1. The assay can be described thus: Anti-diabetic activity against high glucose induced human PANC-1 cells assessed as decrease in glucose induced alpha-amylase expression by measuring by measuring minimum fractional index at 5 uM incubated for 23 hrs and measured after 24 hrs by flow cytometric analysis (reference value: 2887 +/- 95.87). The format is functional. For orientation: In flow cytometry, cells or beads pass a laser one at a time.

Assay [1] relates to Rattus norvegicus. The assay can be described thus: Antidiabetic activity against STZ-induced oxidative stress in Wistar rats model assessed as reduction malondialdehyde level in pancreatic tissue at 10 mg/kg, po administered for 21 days measured on day 35. The settings on record: time 35.0 day. The assay is classed as functional, organism-based. The procedure, abridged:
(§1)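 STZ-diabetic Wistar rats in six groups (normal, vehicle 0.5% CMC oral, STZ, STZ + test compounds, STZ + pioglitazone); oral treatment started day 14 after STZ on day 1. Markers measured in serum, pancreatic homogenate or whole blood, as named in each line. Groups compared by one-way ANOVA.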

Assay [2] is filed under the species Rattus norvegicus. The assay can be described thus: Anti-diabetic activity against STZ-induced diabetic Wistar rat model assessed as increase in number of trabeculae cells […] by H and E staining based analysis. The format is functional, organism-based. The procedure, abridged: (§2)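 Pancreas, liver and kidney from STZ-diabetic rats treated as in the in vivo schedule. Sections stained with haematoxylin and eosin and examined by light microscopy at 40× (50 μm scale bar). Islet boundaries, β-cells, central vein, sinusoids, trabeculae, and tubular necrosis or swelling were scored.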

For assay [3], the species on record is Rattus norvegicus. The assay can be described thus: Anti-inflammatory activity in STZ-induced diabetic Wistar rat model assessed as […] level in serum by ELISA method. The format is functional, organism-based. The procedure, abridged: as §1
In general terms: In an ELISA, binding on a coated surface is turned into a signal by an enzyme label.

The species named for assay [4] is Rattus norvegicus. The assay can be described thus: Anti-diabetic activity against STZ-induced diabetic Wistar rat model assessed as increase increase in number of basophils level. The format is functional, organism-based. The method, boiled down:
as §1

For assay [5], the species on record is Rattus norvegicus. Description: Anti-diabetic activity against STZ-induced diabetic Wistar rat model assessed as increase increase in number of total red blood cell count level. The assay is classed as functional, organism-based. The method, boiled down:
as §1

Assay [6] is filed under the species Rattus norvegicus. The assay can be described thus: Anti-diabetic activity against STZ-induced diabetic Wistar rat model assessed as clear boundaries in pancreatic islet […] by H and E staining based analysis. The format is functional, organism-based. The method, boiled down: as §2
Assay [7] has as its system Rattus norvegicus. The assay can be described thus: Antidiabetic activity against streptozotocin-induced Wistar rat assessed as increase in serum SGOT level at 10 mg/kg, po administered for 21 days measured on day 35. The assay is classed as functional, organism-based. The settings on record: time 35.0 day. The method, boiled down: as §1
Assay [8] is filed under the species Rattus norvegicus. The assay can be described thus: Anti-diabetic activity against STZ-induced diabetic Wistar rat model assessed as reduced in swelling […] by H and E staining based analysis. The assay is classed as functional, organism-based. The method, boiled down: as §2
For assay [9], the species on record is Rattus norvegicus. The assay can be described thus: Anti-diabetic activity in high glucose induced alpha-amylase expression in fasted STZ-induced diabetic Wistar rat model assessed as alpha-glucosidase level in pancreas by measuring minimum fractional index incubated for 23 hrs and measured after 24 hrs by flow cytometric analysis (reference value: 3063 + 149.2). The format is functional.

A short description of assay [10]: Inhibition of porcine pancreatic alpha-amylase using starch as substrate preincubated for 10 min followed by substrate addition and measured after 20 min by absorbance based analysis. On the set-up: species or system Sus scrofa. The procedure, abridged:
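Porcine α-amylase (1 U mL⁻¹) pre-incubated with compound 10 min at 25 °C in phosphate buffer pH 6.8. 1% starch added, then 15 min at 37.5 ± 2 °C. Quenched with DNS reagent, heated 70 °C 20 min, diluted with buffer, A540 read, in triplicate. Final concentrations 100–1 μM from DMSO dilutions; IC50 from a linear fit of % inhibition at y = 50.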

The test system of assay [11] is Rattus norvegicus. Description: Antidiabetic activity against streptozotocin-induced Wistar rat assessed as change in uric acid level at 10 mg/kg, po administered for 21 days measured on day 35. The format is functional, organism-based. The settings on record: time 35.0 day. The procedure, abridged:
as §1

The species entered for assay [12] is Rattus norvegicus. Description: Anti-diabetic activity against STZ-induced diabetic Wistar rat model assessed as reduced necrosis in pancreatic tissue […] by H and E staining based analysis. The format is functional, organism-based. The method, boiled down:
as §2

The species entered for assay [13] is Rattus norvegicus. Description: Anti-diabetic activity against STZ-induced diabetic Wistar rat model assessed as increase beta-cells […] by H and E staining based analysis. The format is functional, organism-based. The method, boiled down: as §2
The species entered for assay [14] is Rattus norvegicus. Description: Anti-diabetic activity against STZ-induced diabetic Wistar rat model assessed as increase increase in number of haemoglobin level. The assay is classed as functional, organism-based. The procedure, abridged:
as §1

Assay [15] has as its system Rattus norvegicus. The assay can be described thus: Antidiabetic activity against STZ-induced oxidative stress in Wistar rats model assessed as increase in SOD level in pancreatic tissue at 10 mg/kg, po administered for 21 days measured on day 35 by absorbance based UV-spectroscopic analysis. As to conditions: time 35.0 day.
The species named for assay [16] is Rattus norvegicus. Description: Anti-diabetic activity against STZ-induced diabetic Wistar rat model assessed as alteration in kidney morphology […] by H and E staining based analysis. The format is functional, organism-based. The method, boiled down: as §2
For assay [17], the species on record is Rattus norvegicus. The assay can be described thus: Anti-diabetic activity against STZ-induced diabetic Wistar rat model assessed as improvement in pancreas islet morphology […] by H and E staining based analysis. The assay is classed as functional, organism-based. The method, boiled down:
as §2

Assay [18] has as its system Rattus norvegicus. The assay can be described thus: Anti-diabetic activity against STZ-induced diabetic Wistar rat model assessed as decrease in dilatation of central vein at 10 mg/kg, po by H and E staining based analysis.

Here are results for two compounds from ChEMBL document CHEMBL6074625, “Thiazolidine-2,4-dione hybrids as dual alpha-amylase and alpha-glucosidase inhibitors: design, synthesis, in vitro and in vivo anti-diabetic evaluation” (RSC Med Chem, 2024).

The structures appear in SMILES notation. Active and inactive are the calls of the source. The rule behind the calls is not given here.

One may read the IC50 as the concentration needed to halve the response being measured.

`C#CCOc1ccc(/C=C2\SC(=O)N(Cc3cccc([N+](=O)[O-])c3)C2=O)cc1OCC`: the Activity_index in the assay on PANC-1 is reported as 109. Further, the outcome with Rattus norvegicus [1], in the assay listed under Rattus norvegicus [2], in the assay filed under Rattus norvegicus [3], in the assay filed under Rattus norvegicus [4], in the assay listed under Rattus norvegicus [5] and in the assay filed under Rattus norvegicus [6] was Active. The result in the assay with Rattus norvegicus [7], in the assay listed under Rattus norvegicus [8], in the assay with Rattus norvegicus [11], in the assay listed under Rattus norvegicus [12], in the assay filed under Rattus norvegicus [13] and in the assay listed under Rattus norvegicus [14] was Active. Besides, in the assay with Rattus norvegicus [15], the result was Active. Further, in the assay listed under Rattus norvegicus [9], the Activity index was determined as 2540. In [10], this compound returned an IC50 of 9.2 µM.

As to `C=CCOc1ccc(/C=C2\SC(=O)N(Cc3cccc([N+](=O)[O-])c3)C2=O)cc1OCC`, in the assay with PANC-1, the Activity_index is 797. The outcome with Rattus norvegicus [1], in the assay filed under Rattus norvegicus [3], in the assay filed under Rattus norvegicus [4], in the assay listed under Rattus norvegicus [5], with Rattus norvegicus [7] and in the assay filed under Rattus norvegicus [16] was Active. In addition, the outcome in the assay with Rattus norvegicus [11], in the assay listed under Rattus norvegicus [17], in the assay filed under Rattus norvegicus [14], in the assay with Rattus norvegicus [15] and with Rattus norvegicus [18] was Active. In the assay filed under Rattus norvegicus [9], the Activity index stood at 132. In assay [10], this compound yielded an IC50 of 17.1 µM.
